According to ChEMBL document CHEMBL4689842, “EUbOPEN Chemogenomics Library wave 1” (2021):

Columns and labels:
Format in all cases: toxicity, cell-based
HEK-293T [1] = experiment: Multiplex assay against HEK293T; conditions: human;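 as to Population Tubulin-Different-Phenotype (%): share of the cells with healthy nuclei that show this phenotype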
Summary of the method: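 Compound was added to live cells that had been stained at seeding with Hoechst33342, BioTracker Green Microtubule Cytoskeleton Dye, MitoTracker Red and Annexin V Alexa Fluor 680, and imaging followed on a CQ1 microscope at 37°C and 5% CO2. CellPathfinder machine-learning gating divided cells into Hoechst high-intensity objects or normal cells, normal cells into healthy, pyknosed or fragmented nuclei, and pyknosed cells into mitotic or apoptotic. Tubulin, mitochondrial-mass and membrane-permeability phenotypes are per cents of healthy-nucleus cells.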

HEK-293T [2] = experiment: Incucyte cell viability with HEK293T; conditions: human, 10 µM, compound concentration 10 uM; also: filed as whole numbers so only -1 and 0 and 1 occur
Fibroblast = experiment: Incucyte cell viability with human fibroblast; conditions: 10 µM, compound concentration 10 uM; also: filed as whole numbers so only -1 and 0 and 1 occur
[3] = 12 h, 1 µM, compound concentration 1 uM, replicate 1
[4] = 12 h, 1 µM, compound concentration 1 uM, replicate 2
[5] = 12 h, 10 µM, compound concentration 10 uM, replicate 1
[6] = 12 h, 10 µM, compound concentration 10 uM, replicate 2
[7] = 24 h, 1 µM, compound concentration 1 uM, replicate 1
[8] = 24 h, 1 µM, compound concentration 1 uM, replicate 2
[9] = 24 h, 10 µM, compound concentration 10 uM, replicate 1
[10] = 24 h, 10 µM, compound concentration 10 uM, replicate 2
[11] = 48 h, 1 µM, compound concentration 1 uM, replicate 1
[12] = 48 h, 1 µM, compound concentration 1 uM, replicate 2
[13] = 48 h, 10 µM, compound concentration 10 uM, replicate 1
[14] = 48 h, 10 µM, compound concentration 10 uM, replicate 2
[15] = 6 h, replicate number 1, timepoint 6 hours
[16] = 12 h, replicate number 1, timepoint 12 hours
[17] = 18 h, replicate number 1, timepoint 18 hours
[18] = 24 h, replicate number 1, timepoint 24 hours

Structure (SMILES): Cc1nc(Cc2cccc(C(F)(F)F)c2)sc1-c1ccc(C(N)=O)nc1 [TP-024n]
- Population Apoptotic (%) (HEK-293T [1]; [3]): 41%
- Population Fragmented Nuclei (%) (HEK-293T [1]; [3]): 7%
- Population Healthy Nuclei (%) (HEK-293T [1]; [3]): 53%
- Population Hoechst High Intensity Objects (%) (HEK-293T [1]; [3]): 14%
- Population Membrane Permeable-Phenotype (%) (HEK-293T [1]; [3]): 2%
- Population Mitochondria Different-Phenotype (%) (HEK-293T [1]; [3]): 65%
- Population Mitotic Cells (%) (HEK-293T [1]; [3]): 58%
- Population Normal (%) (HEK-293T [1]; [3]): 85%
- Population Pyknosed Nuclei (%) (HEK-293T [1]; [3]): 39%
- Population Tubulin-Different-Phenotype (%) (HEK-293T [1]; [3]): 41%
- Total Cell Count (HEK-293T [1]; [3]): 435
- Population Apoptotic (%) (HEK-293T [1]; [4]): 10%
- Population Fragmented Nuclei (%) (HEK-293T [1]; [4]): 2%
- Population Healthy Nuclei (%) (HEK-293T [1]; [4]): 47%
- Population Hoechst High Intensity Objects (%) (HEK-293T [1]; [4]): 5%
- Population Membrane Permeable-Phenotype (%) (HEK-293T [1]; [4]): 9%
- Population Mitochondria Different-Phenotype (%) (HEK-293T [1]; [4]): 22%
- Population Mitotic Cells (%) (HEK-293T [1]; [4]): 89%
- Population Normal (%) (HEK-293T [1]; [4]): 94%
- Population Pyknosed Nuclei (%) (HEK-293T [1]; [4]): 50%
- Population Tubulin-Different-Phenotype (%) (HEK-293T [1]; [4]): 26%
- Total Cell Count (HEK-293T [1]; [4]): 212
- Population Apoptotic (%) (HEK-293T [1]; [5]): 50%
- Population Fragmented Nuclei (%) (HEK-293T [1]; [5]): 11%
- Population Healthy Nuclei (%) (HEK-293T [1]; [5]): 29%
- Population Hoechst High Intensity Objects (%) (HEK-293T [1]; [5]): 12%
- Population Membrane Permeable-Phenotype (%) (HEK-293T [1]; [5]): 0%
- Population Mitochondria Different-Phenotype (%) (HEK-293T [1]; [5]): 91%
- Population Mitotic Cells (%) (HEK-293T [1]; [5]): 49%
- Population Normal (%) (HEK-293T [1]; [5]): 87%
- Population Pyknosed Nuclei (%) (HEK-293T [1]; [5]): 59%
- Population Tubulin-Different-Phenotype (%) (HEK-293T [1]; [5]): 59%
- Total Cell Count (HEK-293T [1]; [5]): 316
- Population Apoptotic (%) (HEK-293T [1]; [6]): 25%
- Population Fragmented Nuclei (%) (HEK-293T [1]; [6]): 8%
- Population Healthy Nuclei (%) (HEK-293T [1]; [6]): 25%
- Population Hoechst High Intensity Objects (%) (HEK-293T [1]; [6]): 9%
- Population Membrane Permeable-Phenotype (%) (HEK-293T [1]; [6]): 6%
- Population Mitochondria Different-Phenotype (%) (HEK-293T [1]; [6]): 66%
- Population Mitotic Cells (%) (HEK-293T [1]; [6]): 75%
- Population Normal (%) (HEK-293T [1]; [6]): 90%
- Population Pyknosed Nuclei (%) (HEK-293T [1]; [6]): 65%
- Population Tubulin-Different-Phenotype (%) (HEK-293T [1]; [6]): 30%
- Total Cell Count (HEK-293T [1]; [6]): 141
- Population Apoptotic (%) (HEK-293T [1]; [7]): 49%
- Population Fragmented Nuclei (%) (HEK-293T [1]; [7]): 9%
- Population Healthy Nuclei (%) (HEK-293T [1]; [7]): 50%
- Population Hoechst High Intensity Objects (%) (HEK-293T [1]; [7]): 11%
- Population Membrane Permeable-Phenotype (%) (HEK-293T [1]; [7]): 2%
- Population Mitochondria Different-Phenotype (%) (HEK-293T [1]; [7]): 55%
- Population Mitotic Cells (%) (HEK-293T [1]; [7]): 50%
- Population Normal (%) (HEK-293T [1]; [7]): 88%
- Population Pyknosed Nuclei (%) (HEK-293T [1]; [7]): 40%
- Population Tubulin-Different-Phenotype (%) (HEK-293T [1]; [7]): 28%
- Total Cell Count (HEK-293T [1]; [7]): 429
- Population Apoptotic (%) (HEK-293T [1]; [8]): 19%
- Population Fragmented Nuclei (%) (HEK-293T [1]; [8]): 4%
- Population Healthy Nuclei (%) (HEK-293T [1]; [8]): 62%
- Population Hoechst High Intensity Objects (%) (HEK-293T [1]; [8]): 2%
- Population Membrane Permeable-Phenotype (%) (HEK-293T [1]; [8]): 5%
- Population Mitochondria Different-Phenotype (%) (HEK-293T [1]; [8]): 24%
- Population Mitotic Cells (%) (HEK-293T [1]; [8]): 80%
- Population Normal (%) (HEK-293T [1]; [8]): 97%
- Population Pyknosed Nuclei (%) (HEK-293T [1]; [8]): 33%
- Population Tubulin-Different-Phenotype (%) (HEK-293T [1]; [8]): 36%
- Total Cell Count (HEK-293T [1]; [8]): 239
- Population Apoptotic (%) (HEK-293T [1]; [9]): 51%
- Population Fragmented Nuclei (%) (HEK-293T [1]; [9]): 11%
- Population Healthy Nuclei (%) (HEK-293T [1]; [9]): 31%
- Population Hoechst High Intensity Objects (%) (HEK-293T [1]; [9]): 17%
- Population Membrane Permeable-Phenotype (%) (HEK-293T [1]; [9]): 3%
- Population Mitochondria Different-Phenotype (%) (HEK-293T [1]; [9]): 86%
- Population Mitotic Cells (%) (HEK-293T [1]; [9]): 48%
- Population Normal (%) (HEK-293T [1]; [9]): 82%
- Population Pyknosed Nuclei (%) (HEK-293T [1]; [9]): 57%
- Population Tubulin-Different-Phenotype (%) (HEK-293T [1]; [9]): 52%
- Total Cell Count (HEK-293T [1]; [9]): 338
- Population Apoptotic (%) (HEK-293T [1]; [10]): 36%
- Population Fragmented Nuclei (%) (HEK-293T [1]; [10]): 10%
- Population Healthy Nuclei (%) (HEK-293T [1]; [10]): 30%
- Population Hoechst High Intensity Objects (%) (HEK-293T [1]; [10]): 10%
- Population Membrane Permeable-Phenotype (%) (HEK-293T [1]; [10]): 2%
- Population Mitochondria Different-Phenotype (%) (HEK-293T [1]; [10]): 65%
- Population Mitotic Cells (%) (HEK-293T [1]; [10]): 63%
- Population Normal (%) (HEK-293T [1]; [10]): 89%
- Population Pyknosed Nuclei (%) (HEK-293T [1]; [10]): 59%
- Population Tubulin-Different-Phenotype (%) (HEK-293T [1]; [10]): 50%
- Total Cell Count (HEK-293T [1]; [10]): 148
- Population Apoptotic (%) (HEK-293T [1]; [11]): 32%
- Population Fragmented Nuclei (%) (HEK-293T [1]; [11]): 12%
- Population Healthy Nuclei (%) (HEK-293T [1]; [11]): 50%
- Population Hoechst High Intensity Objects (%) (HEK-293T [1]; [11]): 9%
- Population Membrane Permeable-Phenotype (%) (HEK-293T [1]; [11]): 4%
- Population Mitochondria Different-Phenotype (%) (HEK-293T [1]; [11]): 25%
- Population Mitotic Cells (%) (HEK-293T [1]; [11]): 67%
- Population Normal (%) (HEK-293T [1]; [11]): 90%
- Population Pyknosed Nuclei (%) (HEK-293T [1]; [11]): 37%
- Population Tubulin-Different-Phenotype (%) (HEK-293T [1]; [11]): 25%
- Total Cell Count (HEK-293T [1]; [11]): 594
- Population Apoptotic (%) (HEK-293T [1]; [12]): 17%
- Population Fragmented Nuclei (%) (HEK-293T [1]; [12]): 5%
- Population Healthy Nuclei (%) (HEK-293T [1]; [12]): 80%
- Population Hoechst High Intensity Objects (%) (HEK-293T [1]; [12]): 2%
- Population Membrane Permeable-Phenotype (%) (HEK-293T [1]; [12]): 5%
- Population Mitochondria Different-Phenotype (%) (HEK-293T [1]; [12]): 5%
- Population Mitotic Cells (%) (HEK-293T [1]; [12]): 82%
- Population Normal (%) (HEK-293T [1]; [12]): 97%
- Population Pyknosed Nuclei (%) (HEK-293T [1]; [12]): 13%
- Population Tubulin-Different-Phenotype (%) (HEK-293T [1]; [12]): 19%
- Total Cell Count (HEK-293T [1]; [12]): 464
- Population Apoptotic (%) (HEK-293T [1]; [13]): 53%
- Population Fragmented Nuclei (%) (HEK-293T [1]; [13]): 18%
- Population Healthy Nuclei (%) (HEK-293T [1]; [13]): 27%
- Population Hoechst High Intensity Objects (%) (HEK-293T [1]; [13]): 12%
- Population Membrane Permeable-Phenotype (%) (HEK-293T [1]; [13]): 2%
- Population Mitochondria Different-Phenotype (%) (HEK-293T [1]; [13]): 69%
- Population Mitotic Cells (%) (HEK-293T [1]; [13]): 46%
- Population Normal (%) (HEK-293T [1]; [13]): 87%
- Population Pyknosed Nuclei (%) (HEK-293T [1]; [13]): 53%
- Population Tubulin-Different-Phenotype (%) (HEK-293T [1]; [13]): 42%
- Total Cell Count (HEK-293T [1]; [13]): 373
- Population Apoptotic (%) (HEK-293T [1]; [14]): 46%
- Population Fragmented Nuclei (%) (HEK-293T [1]; [14]): 10%
- Population Healthy Nuclei (%) (HEK-293T [1]; [14]): 39%
- Population Hoechst High Intensity Objects (%) (HEK-293T [1]; [14]): 5%
- Population Membrane Permeable-Phenotype (%) (HEK-293T [1]; [14]): 6%
- Population Mitochondria Different-Phenotype (%) (HEK-293T [1]; [14]): 54%
- Population Mitotic Cells (%) (HEK-293T [1]; [14]): 53%
- Population Normal (%) (HEK-293T [1]; [14]): 94%
- Population Pyknosed Nuclei (%) (HEK-293T [1]; [14]): 50%
- Population Tubulin-Different-Phenotype (%) (HEK-293T [1]; [14]): 60%
- Total Cell Count (HEK-293T [1]; [14]): 164
- Growth Rate (HEK-293T [2]; 0 h, replicate number 2, timepoint 0 hours): 0
- Growth Rate (HEK-293T [2]; [15]): 0
- Growth Rate (HEK-293T [2]; [16]): 0
- Growth Rate (HEK-293T [2]; [17]): 0
- Growth Rate (HEK-293T [2]; [18]): 0
- Growth Rate (Fibroblast; [15]): 0
- Growth Rate (Fibroblast; [16]): 0
- Growth Rate (Fibroblast; [17]): 0
- Growth Rate (Fibroblast; [18]): 0
